Laboratory results reported in ChEMBL document CHEMBL1129639, “Synthesis and cardiotonic activity of novel pyrimidine derivatives: crystallographic and quantum chemical studies” (J Med Chem, 1996).

Tests used:
Cavia porcellus [1] = species on record: Cavia porcellus; test: Effect on the contractile force of spontaneously beating atria from Reserpine-treated guinea pigs as percentage variation from the control at concentration of 10E-6 M; format: functional
In short: (§1)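 Atria from reserpine-treated guinea pigs (reserpine 2 mg/kg ip, 48 and 24 h before death; only tyramine-unresponsive preparations used). Bath solution at 29 °C, gassed 95% O2/5% CO2, pH 7.5, resting tension […]. After 90 min equilibration, compound added cumulatively, 5 min per concentration. Isometric developed-tension amplitude or beating rate given as % variation from untreated control. Mean ± SEM, 6-10 assays.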

Cavia porcellus [2] = species on record: Cavia porcellus; test: Compound was evaluated for its effect on the frequency rate of spontaneously beating atria from Reserpine-treated guinea pigs as percentage variation from the control at concentration of 3 x 10E-4 M; format: functional; in short: as §1
Cavia porcellus [3] = species on record: Cavia porcellus; test: Effect on the contractile force of spontaneously beating atria from Reserpine treated guinea pigs as percentage variation from the control at concentration of 10E-4 M; format: functional; in short: as §1
Cavia porcellus [4] = species on record: Cavia porcellus; test: Effect on the contractile force of spontaneously beating atria from Reserpine-treated guinea pigs as percentage variation from the control at concentration of 10E-5 M; format: functional; in short: as §1
Cavia porcellus [5] = species on record: Cavia porcellus; test: Effect on the contractile force of spontaneously beating atria from Reserpine-treated guinea pigs as percentage variation from the control at concentration of 3 x 10E-6 M; format: functional; in short: as §1
Cavia porcellus [6] = species on record: Cavia porcellus; test: Effect on the contractile force of spontaneously beating atria from Reserpine-treated guinea pigs as percentage variation from the control at concentration of 10E-3 M; format: functional; in short: as §1
Cavia porcellus [7] = species on record: Cavia porcellus; test: Effect on the frequency rate of spontaneously beating atria from Reserpine-treated guinea pigs as percentage variation from the control at concentration of 10E-3 M; format: functional; in short: as §1
Cavia porcellus [8] = species on record: Cavia porcellus; test: Effect on the frequency rate of spontaneously beating atria from Reserpine-treated guinea pigs as percentage variation from the control at concentration of 10E-6 M; format: functional; in short: as §1
Cavia porcellus [9] = species on record: Cavia porcellus; test: (§2) Compound was evaluated for its effect on the frequency rate of spontaneously beating atria from Reserpine-treated guinea pigs as percentage variation from the control at concentration of 3 x 10E-5 M; format: functional, guinea pig; in short: as §1
Cavia porcellus [10] = species on record: Cavia porcellus; test: Effect on the contractile force of spontaneously beating atria from Reserpine-treated guinea pigs as percentage variation from the control at concentration of 3 x 10E-5 M; format: functional; in short: as §1
Cavia porcellus [11] = species on record: Cavia porcellus; test: Effect on the frequency rate of spontaneously beating atria from Reserpine-treated guinea pigs as percentage variation from the control at concentration of 10E-5 M; format: functional; in short: as §1
Cavia porcellus [12] = species on record: Cavia porcellus; test: Effect on the contractile force of spontaneously beating atria from Reserpine-treated guinea pigs as percentage variation from the control at concentration of 3 x 10E-4 M; format: functional; in short: as §1
Cavia porcellus [13] = species on record: Cavia porcellus; test: Effect on the frequency rate of spontaneously beating atria from Reserpine-treated guinea pigs as percentage variation from the control at concentration of 10E-4 M; format: functional; in short: as §1
Cavia porcellus [14] = species on record: Cavia porcellus; test: Compound was evaluated for its effect on the frequency rate of spontaneously beating atria from Reserpine-treated guinea pigs as percentage variation from the control at concentration of 3 x 10E-6 M; format: functional; in short: as §1
Cavia porcellus [15] = species on record: Cavia porcellus; test: Ionotropic Response to 8-Phenyltheophylline (3 x 10E-5 M) in Electrically driven Left atrium from Resperpine-Treated Guinea pigs at the concentration of 3 x 10E-5 M; format: functional, Cardiac atrium
In short: (§3)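 Guinea pigs pretreated with reserpine (2 mg/kg ip) 48 and 24 h before sacrifice; atria unresponsive to tyramine (2 µg/mL) used. Left atrium electrically driven, in oxygenated salt solution (95% O2/5% CO2, pH 7.5, 29 °C), resting tension […], isometric developed tension. 90 min equilibration; test agent present while cumulative 8-phenyltheophylline curves run, 5 min per concentration; % variation from control; mean ± SEM, four assays.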

Cavia porcellus [16] = species on record: Cavia porcellus; test: Ionotropic Response to 8-Phenyltheophylline (3 x 10E-5 M) in Electrically driven Left atrium from Resperpine-Treated Guinea pigs at the concentration of 3 x 10E-4 M; format: functional, Cardiac atrium; in short: as §3
Cavia porcellus [17] = species on record: Cavia porcellus; test: Ionotropic Response to 8-Phenyltheophylline (3 x 10E-6 M) in Electrically driven Left atrium from Resperpine-Treated Guinea pigs at the concentration of 10E-4 M; format: functional, Cardiac atrium; in short: as §3
Cavia porcellus [18] = species on record: Cavia porcellus; test: Ionotropic Response to 8-Phenyltheophylline (3 x 10E-6 M) in Electrically driven Left atrium from Resperpine-Treated Guinea pigs at the concentration of 3 x 10E-4 M; format: functional, Cardiac atrium; in short: as §3
Cavia porcellus [19] = species on record: Cavia porcellus; test: Ionotropic Response to 8-Phenyltheophylline (10e-5 M)in Electrically driven Left atrium from Resperpine-Treated Guinea pigs at the concentration of 3 x 10E-5 M; format: functional, Cardiac atrium
In short: (§4)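 Electrically driven left atrium from reserpine-treated guinea pigs, 29 °C, pH 7.5. Cumulative 8-phenyltheophylline concentration-effect curves were run without or with 3 × 10^-5 to 3 × 10^-4 M test compound (DMSO). Developed tension given as % variation from control. Mean ± SEM of four assays from four experiments; Student's t-test against the 8-phenyltheophylline-only atrium.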

Cavia porcellus [20] = species on record: Cavia porcellus; test: Inotropic effect in electrically driven left atrium from reserpine-treated guinea pigs at concentration of 10E-5 M; format: functional, Cardiac atrium
In short: (§5)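 Electrically driven left atrium from reserpine-treated guinea pigs (tyramine-unresponsive), 29 °C, pH 7.5, resting tension […], 90 min equilibration. Compound dissolved in DMSO and added cumulatively, 5 min per step. Where used, adenosine deaminase was preincubated 20 min, and basal force was taken after ADA addition. Developed tension given as % change over control. Mean ± SEM of six assays.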

Adenosine receptor A1 = target: T1, Adenosine receptor A1 (Cavia porcellus, UniProt P47745); test: Inhibition of [3H]-CHA binding to Adenosine A1 receptor in guinea pig heart
T1 sequence (P47745 whole entry): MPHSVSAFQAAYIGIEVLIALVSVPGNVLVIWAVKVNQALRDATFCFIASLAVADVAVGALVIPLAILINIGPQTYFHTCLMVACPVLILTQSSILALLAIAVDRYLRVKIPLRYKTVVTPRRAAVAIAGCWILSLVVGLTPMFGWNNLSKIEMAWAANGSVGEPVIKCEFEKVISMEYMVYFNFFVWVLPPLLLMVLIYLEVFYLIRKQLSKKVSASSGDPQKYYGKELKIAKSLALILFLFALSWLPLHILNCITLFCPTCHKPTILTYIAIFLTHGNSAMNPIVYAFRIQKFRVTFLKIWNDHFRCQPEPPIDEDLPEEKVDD
In short: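 Guinea pig heart membranes prepared in 50 mM Tris-HCl pH 7.4 and pretreated with adenosine deaminase 2 IU/mL for 30 min at 37 °C. Incubated with 1 nM [3H]CHA, membranes from 15 mg tissue, 120 min at 23 °C. Bound ligand separated by GF/B filtration; nonspecific binding defined with (R)-PIA. Six concentrations tested in triplicate; IC50 by probit analysis.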

Cavia porcellus [21] = species on record: Cavia porcellus; test: as §2; format: functional; in short: as §1
Cavia porcellus [22] = species on record: Cavia porcellus; test: Ionotropic Response to 8-Phenyltheophylline in Electrically driven Left atrium from Resperpine-Treated Guinea pigs at the concentration of 3 x 10E-5 M; format: functional, Cardiac atrium; in short: as §3
Cavia porcellus [23] = species on record: Cavia porcellus; test: Ionotropic Response to 8-Phenyltheophylline (10E-5) in Electrically driven Left atrium from Resperpine-Treated Guinea pigs at the concentration of 3 x 10E-4 M; format: functional, Cardiac atrium; in short: as §4
Cavia porcellus [24] = species on record: Cavia porcellus; test: Ionotropic Response to 8-Phenyltheophylline (3 x 10E-6 M) in Electrically driven Left atrium from Resperpine-Treated Guinea pigs at the concentration of 3 x 10E-5 M; format: functional, Cardiac atrium; in short: as §3
Cavia porcellus [25] = species on record: Cavia porcellus; test: Ionotropic Response to 8-Phenyltheophylline (10e-4 M) in Electrically driven Left atrium from Resperpine-Treated Guinea pigs at the concentration of 10E-4 M; format: functional, Cardiac atrium; in short: as §4
Cavia porcellus [26] = species on record: Cavia porcellus; test: Ionotropic Response to 8-Phenyltheophylline in Electrically driven Left atrium from Resperpine-Treated Guinea pigs at the concentration of 3 x 10E-4 M; format: functional, Cardiac atrium; in short: as §3
Cavia porcellus [27] = species on record: Cavia porcellus; test: Inotropic effect in electrically driven left atrium from reserpine-treated guinea pigs at concentration of 3 x 10E-5 M; format: functional, Cardiac atrium; in short: as §5
Cavia porcellus [28] = species on record: Cavia porcellus; test: Inotropic effect in electrically driven left atrium from reserpine-treated guinea pigs at concentration of 3 x 10E-4 M; format: functional, Cardiac atrium; in short: as §5
Cavia porcellus [29] = species on record: Cavia porcellus; test: Ionotropic Response to 8-Phenyltheophylline in Electrically driven Left atrium from Resperpine-Treated Guinea pigs at the concentration of 10E-4 M; format: functional, Cardiac atrium; in short: as §3
Cavia porcellus [30] = species on record: Cavia porcellus; test: Ionotropic Response to 8-Phenyltheophylline (10E-4) in Electrically driven Left atrium from Resperpine-Treated Guinea pigs at the concentration of 3 x 10E-4 M; format: functional, Cardiac atrium; in short: as §4
Cavia porcellus [31] = species on record: Cavia porcellus; test: Inotropic effect in electrically driven left atrium from reserpine-treated guinea pigs at concentration of 10E-3 M; format: functional, Cardiac atrium; in short: as §5
Cavia porcellus [32] = species on record: Cavia porcellus; test: Inotropic effect in electrically driven left atrium from reserpine-treated guinea pigs at concentration of 3 x 10E-6 M; format: functional, Cardiac atrium; in short: as §5
Cavia porcellus [33] = species on record: Cavia porcellus; test: Inotropic effect in electrically driven left atrium from reserpine-treated guinea pigs at concentration of 10E-4 M; format: functional, Cardiac atrium; in short: as §5
Cavia porcellus [34] = species on record: Cavia porcellus; test: Inotropic effect in electrically driven left atrium from reserpine-treated guinea pigs at concentration of 10E-6 M; format: functional, Cardiac atrium; in short: as §5
Cavia porcellus [35] = species on record: Cavia porcellus; test: Ionotropic Response to 8-Phenyltheophylline (10e-5 M) in Electrically driven Left atrium from Resperpine-Treated Guinea pigs at the concentration of 10E-4 M; format: functional, Cardiac atrium; in short: as §4
Cavia porcellus [36] = species on record: Cavia porcellus; test: Ionotropic Response to 8-Phenyltheophylline (3 x 10E-5 M) in Electrically driven Left atrium from Resperpine-Treated Guinea pigs at the concentration of 10E-4 M; format: functional, Cardiac atrium; in short: as §3
Cavia porcellus [37] = species on record: Cavia porcellus; test: Ionotropic Response to 8-Phenyltheophylline (10e-4 M) in Electrically driven Left atrium from Resperpine-Treated Guinea pigs at the concentration of 3 x 10E-5 M; format: functional, Cardiac atrium; in short: as §4

`CCOC(=O)c1cnc(N(C)C)nc1` was tested, and the Variation (Cavia porcellus [1]) was 1.19%, the Variation (Cavia porcellus [2]) was 14.81% and the Variation (Cavia porcellus [3]) was 9.03%. For the same molecule, the Variation (Cavia porcellus [4]) was 5.55%, the Variation (Cavia porcellus [5]) was 4.76% and the Variation (Cavia porcellus [6]) was -59.61%. It also gave a Variation (Cavia porcellus [7]) of 18.51%, a Variation (Cavia porcellus [8]) of 0% and a Variation (Cavia porcellus [9]) of 7.43%. For the same molecule, the Variation (Cavia porcellus [10]) was 11.04%, the Variation (Cavia porcellus [11]) was 3.71% and the Variation (Cavia porcellus [12]) was 11.71%. The Variation (Cavia porcellus [13]) was 11.11% and the Variation (Cavia porcellus [14]) was 0%.
`COC(=O)c1cnc(N(C)C)nc1Cc1ccccc1` was tested, and the Variation (Cavia porcellus [1]) was 0%, the Variation (Cavia porcellus [2]) was -55.15% and the Variation (Cavia porcellus [15]) was 14.9%. For the same molecule, the Variation (Cavia porcellus [16]) was -11%, the Variation (Cavia porcellus [3]) was -13.54% and the Variation (Cavia porcellus [4]) was 8.97%. The Variation (Cavia porcellus [17]) was -4.34%, the Variation (Cavia porcellus [18]) was -28.9% and the Variation (Cavia porcellus [5]) was 5.83%. For the same molecule, the Variation (Cavia porcellus [19]) was 11%, the Variation (Cavia porcellus [20]) was 7.45% and the IC50 (Adenosine receptor A1) was 21.3 µM. The Variation (Cavia porcellus [6]) was -100%, the Variation (Cavia porcellus [7]) was -100% and the Variation (Cavia porcellus [8]) was 0%. It also gave a Variation (Cavia porcellus [21]) of -8.03%, a Variation (Cavia porcellus [22]) of -6.66% and a Variation (Cavia porcellus [23]) of -22.2%. For the same molecule, the Variation (Cavia porcellus [24]) was 8.79%, the Variation (Cavia porcellus [10]) was -6.54% and the Variation (Cavia porcellus [25]) was 19%. It also gave a Variation (Cavia porcellus [26]) of -33.52%, a Variation (Cavia porcellus [27]) of -5.21% and a Variation (Cavia porcellus [28]) of -48.3%. The Variation (Cavia porcellus [29]) was -9.37%, the Variation (Cavia porcellus [11]) was 0% and the Variation (Cavia porcellus [30]) was -6.66%. It also gave a Variation (Cavia porcellus [12]) of -55.28%, a Variation (Cavia porcellus [31]) of -100% and a Variation (Cavia porcellus [32]) of 4.85%. The Variation (Cavia porcellus [33]) was -14.2%, the Variation (Cavia porcellus [34]) was 0% and the Variation (Cavia porcellus [13]) was -16.06%. It also gave a Variation (Cavia porcellus [35]) of -3.33%, a Variation (Cavia porcellus [14]) of 0% and a Variation (Cavia porcellus [36]) of 2.72%. The Variation (Cavia porcellus [37]) was 20.2%.
